Source: ChEMBL document CHEMBL4732019, “Collaborative virtual screening to elaborate an imidazo[1,2-a]pyridine hit series for visceral leishmaniasis” (RSC Med Chem, 2021)

Columns and labels:
[1] = Kinetic solubility of the compound at 200 uM incubated for 24 hrs at pH 7.4 by HPLC/UV analysis; format: physicochemical; conditions: buffer, pH 7.4, 24 h
Summary of the method: (§1)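 Shake-flask method: 10 mM DMSO stock diluted to 200 μM in phosphate buffer pH 2.0 or pH 7.4 (2% DMSO final). Shaken at 500 rpm, 24 h, room temperature, then filtered through polycarbonate membrane. Filtrate quantified by HPLC-UV against 1, 20 and 200 μM standards injected in duplicate.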

[2] = Kinetic solubility of the compound at 200 uM incubated for 24 hrs at pH 2 by HPLC/UV analysis; format: physicochemical; conditions: buffer, pH 2, 24 h; summary of the method: as §1
[3] = Drug uptake in BALB/c mouse plasma at 50 mg/kg, po measured after 24 hrs by LC/MS/MS analysis; format: ADME, organism-based; conditions: in vivo

| Kinetic_solubility [1] [mg/mL] | Kinetic_solubility [2] [mg/mL] | Drug uptake [3] | SMILES |
| --- | --- | --- | --- |
| < 0.0005 | 0.067 | – | Cc1ccn2c(NC3CCCC3)c(-c3ccc(N(C)C)cc3)nc2c1 |
| > 0.076 | > 0.076 | – | COc1ccn2c(Nc3ccc(F)cn3)c(-c3ccccn3)nc2c1 |
| – | – | Not Active | COc1ccn2c(Nc3cc(F)cc(F)c3)c(-c3ccccn3)nc2c1 |
| < 0.0005 | 0.073 | – | Cc1ccn2c(Nc3ccc(F)cc3)c(-c3ccccn3)nc2c1 |
| 0.008 | 0.072 | – | Cc1ccc2nc(-c3ccccn3)c(Nc3ccc4c(c3)OCCO4)n2c1 |
| < 0.0005 | > 0.076 | – | Clc1ccc2nc(-c3ccccn3)c(Nc3ccc4c(c3)OCCO4)n2c1 |
